Results from different studies.
Each line is one published result; the experiments were not run side by side.
Target: Sodium-dependent dopamine transporter (SLC6A3, Homo sapiens, UniProt Q01959)

SMILES | read-out | action | technique | cell line | tested at | inhibition [%]
CN(CCN1CCC(OC(=O)Nc2ccccc2-c2ccccc2)CC1)C(=O)c1ccc(CN2CCC(C(N)=O)CC2)cc1 | ligand displacement | – | radioligand | – | 1 µM | -4
CC(C)N1CCC[C@H]1CNC(=O)c1cn(C2CCCC2)c(=O)c2c1c1ccccc1n2C | ligand displacement | – | radioligand | – | 10 µM | 42
Clc1ccc2c(C3CCN(CCc4c[nH]c5ccccc45)CC3)c[nH]c2c1 | ligand displacement | – | radioligand | – | 10 µM | 96
CCCCCCCCCCCC(=O)OC[C@@H](COP(=O)(O)OCCNC(=O)c1ccc(Cn2c(=O)[nH]c3c(N)nc(OCCOC)nc32)cc1)OC(=O)CCCCCCCCCCC | ligand displacement | – | radioligand | – | 10 µM | 64
COc1ccc(S(=O)(=O)N2CCCCC2)cc1C | ligand displacement | – | radioligand | – | 10 µM | < 30
CCN(CC)CCCC[C@H](NC(=O)[C@H](CC(C)C)NC(=O)[C@H](C)NC(=O)[C@H](Cc1ccccc1)NC(=O)c1ccc(C(C)(C)C)cc1)C(=O)N[C@@H](CO)C(=O)OC | ligand displacement | – | radioligand | – | 10 µM | 7
Cc1cc2c(-c3ccco3)cnc(N[C@H]3CCN(C)C[C@@H]3C(=O)NC3CCCCC3)c2[nH]c1=O | cell-free assay | – | – | – | 10 µM | 8.66
Fc1ccc(C(OCCN2CCN(CCCc3ccccc3)CC2)c2ccc(F)cc2)cc1 | transporter uptake | inhibitor | – | HEK293 | 1 µM | 98
COCc1c(-c2cc3cc(C)cc(OC)c3s2)c2c(N)ncnn2c1CN1CCNC(=O)C1 | ligand displacement | – | radioligand | – | 10 µM | 35
CN1CCN(c2ccnc(NCCc3ccccc3)n2)CC1 | cell-free assay | – | – | – | 10 µM | 98
CC(C)Cn1cnc2c(N)nc3ccccc3c21 | ligand displacement | – | radioligand | – | 10 µM | 25
